pIC50: −log10 of the molar value. The source made the active and inactive calls. No cut-off for these calls is given here.
target: T1, Alkaline phosphatase, tissue-nonspecific isozyme (Mus musculus, UniProt P09242); assay: Inhibition of alkaline phosphatase in mouse Sarcoma 180/TG cells; assay type: cell-based; conditions: read-out: I50
T1 sequence (P09242 whole entry): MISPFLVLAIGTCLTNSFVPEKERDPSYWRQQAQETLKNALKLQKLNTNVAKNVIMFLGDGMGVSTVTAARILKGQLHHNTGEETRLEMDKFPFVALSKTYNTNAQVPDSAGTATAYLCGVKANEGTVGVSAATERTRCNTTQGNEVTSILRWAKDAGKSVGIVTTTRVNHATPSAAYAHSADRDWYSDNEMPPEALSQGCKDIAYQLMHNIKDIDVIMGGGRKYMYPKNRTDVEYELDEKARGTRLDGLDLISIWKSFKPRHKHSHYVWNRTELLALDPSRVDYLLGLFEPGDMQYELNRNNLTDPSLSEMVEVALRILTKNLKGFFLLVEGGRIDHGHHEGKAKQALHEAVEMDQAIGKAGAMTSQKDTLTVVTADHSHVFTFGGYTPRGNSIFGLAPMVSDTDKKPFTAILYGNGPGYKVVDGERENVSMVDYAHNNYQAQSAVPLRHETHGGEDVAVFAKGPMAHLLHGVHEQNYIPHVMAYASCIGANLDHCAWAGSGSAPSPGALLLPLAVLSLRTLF
Method in brief: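 Partially purified particulate-bound alkaline phosphatase from Sarcoma 180/TG ascites cells (4360 units/mL); compounds tested as oxalate salts; IC50 taken as the concentration cutting observed enzyme activity by 50%.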

| SMILES | pIC50 |
| --- | --- |
| C1=CN2CC(c3ccc4ccccc4c3)N=C2S1 (racemic) | 6.00 |
| Brc1ccc(C2CN3C=CSC3=N2)cc1 (racemic) | 5.89 |
| Brc1ccc([C@H]2CN3CCSC3=N2)cc1.O=C(O)C(=O)O | 5.74 |
| C1=CN2CC(c3cccs3)N=C2S1 (racemic) | 4.30 |
| Brc1cccc(C2CN3C=CSC3=N2)c1 (racemic) | 5.70 |
| c1ccc2cc(C3CN4CCSC4=N3)ccc2c1 (racemic) | 5.05 |
| O=[N+]([O-])c1cccc(C2CN3CCSC3=N2)c1 (racemic) | 4.42 |
| c1ccc(C2CN3CCSC3=N2)cc1 (racemic) | 4.42 |
| Fc1ccc(C2CN3CCSC3=N2)cc1 (racemic) | 4.80 |
| Cc1ccc(C2CN3C=CSC3=N2)cc1 (racemic) | 5.18 |
| Clc1ccc(C2CN3CCSC3=N2)cc1 (racemic) | 5.35 |
| Cc1ccc(C2CN3C=CSC3=N2)cc1C (racemic) | 4.96 |
| O=[N+]([O-])c1ccc(C2CN3C=CSC3=N2)cc1 (racemic) | 5.08 |
| Brc1ccc(C2CN3CCSC3=N2)cc1 (racemic) | 5.59 |
| C1=CN2CC(c3ccccc3)N=C2S1 (racemic) | 4.35 |
| Cc1cccc(C2CN3CCSC3=N2)c1 (racemic) | 4.40 |
| Cc1ccc(C2CN3CCSC3=N2)cc1 (racemic) | 5.09 |

system: not listed separately; assay: Ratio of growth inhibition of mouse Sarcoma 180/TG cells in presence of […] to growth inhibition of mouse Sarcoma 180/TG cells in absence of […] at 10 uM after 96 hrs; assay type: functional; conditions: not given
Method in brief: (§1)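 Log-phase Sarcoma 180/TG cells were seeded at 10^4 cells/mL in Fischer's medium with 10% horse serum at 37 °C. They were given the oxalate salt with or without 6-thioguanine (10^-6 M) for 96 h, and cell number/mL was counted. Ratio = cell count with 6-thioguanine / count without × 100.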

| SMILES | Ratio |
| --- | --- |
| Brc1ccc([C@H]2CN3CCSC3=N2)cc1.O=C(O)C(=O)O | 69 |

system: not listed separately; assay: Ratio of growth inhibition of mouse Sarcoma 180/TG cells in presence of […] to growth inhibition of mouse Sarcoma 180/TG cells in absence of […] at 50 uM after 96 hrs; assay type: functional; conditions: not given; method in brief: as §1

| SMILES | Ratio |
| --- | --- |
| Brc1ccc([C@H]2CN3CCSC3=N2)cc1.O=C(O)C(=O)O | 66 |

system: not listed separately; assay: Ratio of growth inhibition of mouse Sarcoma 180/TG cells in presence of […] to growth inhibition of mouse Sarcoma 180/TG cells in absence of […] at 100 uM after 96 hrs; assay type: functional; conditions: not given; method in brief: as §1

| SMILES | Ratio |
| --- | --- |
| Brc1ccc([C@H]2CN3CCSC3=N2)cc1.O=C(O)C(=O)O | 49 |

target: T2, Alkaline phosphatase, tissue-nonspecific isozyme (Mus musculus) (UniProt P09242); assay: Inhibition of alkaline phosphatase in mouse Sarcoma 180/TG cells up to 5 x 10^-4 M; assay type: cell-based; conditions: not given
T2 sequence (whole entry): T1 sequence (P09242 whole entry)
Method in brief: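 Particulate-bound alkaline phosphatase, partially purified from Sarcoma 180/TG ascites cells (4360 units/mL), exposed to oxalate salts at concentrations up to at least 5 x 10^-4 M and checked for significant inhibition.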

| SMILES | inhibition |
| --- | --- |
| CC(=O)/N=c1\sccn1CC(=O)c1ccc(Br)cc1 | inactive |
| N=c1sccn1CC(=O)c1ccc2ccccc2c1 | inactive |
| Cc1cccc(C(=O)CN2CCSC2=N)c1 | inactive |
| CC(=O)/N=c1\sccn1CC(=O)c1ccc(C)cc1 | inactive |
| CC(=O)/N=c1\sccn1CC(=O)c1ccc(C)c(C)c1 | inactive |
| CC(=O)/N=c1\sccn1CC(O)c1ccc(C)c(C)c1 (racemic) | inactive |
| N=C1SCCN1CC(=O)c1ccc2ccccc2c1 | inactive |
| CSc1nc(-c2ccccc2)c[nH]1 | inactive |
| N=c1sccn1CC(=O)c1ccc(Br)cc1 | inactive |
| N=c1sccn1CC(=O)c1ccc([N+](=O)[O-])cc1 | inactive |
| CC(=O)/N=c1\sccn1CC(=O)c1ccc([N+](=O)[O-])cc1 | inactive |
| CC(=O)/N=c1\sccn1CC(O)c1ccc([N+](=O)[O-])cc1 (racemic) | inactive |
| CC(=O)/N=C1\SCCN1CC(O)c1cccc(C)c1 (racemic) | inactive |
| CC(=O)/N=c1\sccn1CC(O)c1ccc(C)cc1 (racemic) | inactive |
| CC(=O)/N=c1\sccn1CC(=O)c1ccc2ccccc2c1 | inactive |
| CC(=O)/N=c1\sccn1CC(O)c1ccc2ccccc2c1 (racemic) | inactive |
| CC(=O)/N=c1\sccn1CC(O)c1ccc(Br)cc1 (racemic) | inactive |
| CC(=O)/N=C1\SCCN1CC(=O)c1cccc(C)c1 | inactive |
| CC(=O)/N=C1\SCCN1CC(O)c1ccc2ccccc2c1 (racemic) | inactive |
| CC(=O)/N=C1\SCCN1CC(=O)c1ccc2ccccc2c1 | inactive |
| CSc1nc(-c2ccccc2)cn1CCO | inactive |
| Cc1ccc(C(=O)Cn2ccsc2=N)cc1 | inactive |

Source: ChEMBL document CHEMBL3244381, “Tetramisole analogues as inhibitors of alkaline phosphatase, an enzyme involved in the resistance of neoplastic cells to 6-thiopurines” (J Med Chem, 1977)
